Measurements reported in ChEMBL document CHEMBL1629574, “Novel chimeric beta-lactamase CTX-M-64, a hybrid of CTX-M-15-like and CTX-M-14 beta-lactamases, found in a Shigella sonnei strain resistant to various oxyimino-cephalosporins, including ceftazidime” (Antimicrob Agents Chemother, 2009).
≈ marks a conversion by molar mass, not a printed value.

What was measured:
Shigella sonnei [1] = assay: Antimicrobial activity against Shigella sonnei UIH-1 expressing beta-lactamase CTX-M-64 by broth microdilution method; type: functional
How it was run: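 MICs determined by CLSI broth microdilution on an automated panel system. […] Susceptibility categories assigned by CLSI criteria.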

Escherichia coli [2] = assay: Antimicrobial activity against rifampicin-resistant Escherichia coli X1037 transconjugant by broth microdilution method; type: functional
Escherichia coli [3] = assay: Antimicrobial activity against rifampicin-resistant Escherichia coli X1037 by broth microdilution method; type: functional
Escherichia coli [4] = assay: Antimicrobial activity against Escherichia coli XL-1 Blue harboring plasmid CL1920 by broth microdilution method; type: functional
Escherichia coli [5] = assay: Antimicrobial activity against Escherichia coli XL-1 Blue transconjugant harboring beta-lactamase CTX-M-64 by broth microdilution method; type: functional
Escherichia coli [6] = assay: Antimicrobial activity against rifampicin-resistant Escherichia coli X1037 transconjugant by disk diffusion method; type: functional
How it was run: (§1)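 Non-β-lactam agents were tested by CLSI disk diffusion. Susceptibility categories were assigned by CLSI criteria.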

Shigella sonnei [7] = assay: Antimicrobial activity against Shigella sonnei UIH-1 expressing beta-lactamase CTX-M-64 by disk diffusion method; type: functional
How it was run: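 Non-β-lactam susceptibility determined by CLSI disk diffusion on the clinical isolate. Categories assigned by CLSI criteria.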

Escherichia coli [8] = assay: Antimicrobial activity against Escherichia coli XL-1 Blue transconjugant harboring beta-lactamase CTX-M-64 by disk diffusion method; type: functional; how it was run: as §1
Shigella sonnei [9] = assay: Activity at Shigella sonnei UIH-1 beta-lactamase CTX-M-64 by spectrophotometry
How it was run: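 Recombinant enzyme from E. coli BL21(DE3)pLysS/pET29a, purified by cation exchange and gel filtration. Assays at 37°C in 50 mM phosphate pH 7.0, six substrate concentrations, UV-vis readout. Km and kcat from Michaelis-Menten fits of initial rates.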

Shigella sonnei [10] = details: UIH-1
Escherichia coli [11] = assay: Antimicrobial activity against rifampicin-resistant Escherichia coli X1037 by broth microdilution method in presence of 4 ug/ml beta-lactamase inhibitor clavulanic acid; type: functional
Escherichia coli [12] = assay: Antimicrobial activity against rifampicin-resistant Escherichia coli X1037 transconjugant by broth microdilution method in presence of 4 ug/ml beta-lactamase inhibitor clavulanic acid; type: functional
Escherichia coli [13] = assay: Antimicrobial activity against Escherichia coli XL-1 Blue harboring plasmid CL1920 by broth microdilution method in presence of 4 ug/ml beta-lactamase inhibitor clavulanic acid; type: functional
[14] = Inhibition of Shigella sonnei UIH-1 beta-lactamase CTX-M-64 by spectrophotometry in presence of 100 uM nitrocefin
How it was run: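 Recombinant CTX-M-64 was expressed from pET29a in E. coli BL21(DE3)pLysS (0.5 mM IPTG, 3 h, 37°C). It was purified by SP cation exchange (MES pH 6.0, NaCl gradient) then gel filtration. Enzyme was preincubated 5 min at 37°C with varied clavulanic acid before adding 100 μM nitrocefin. Hydrolysis was read at 485 nm in 50 mM phosphate pH 7.0, 37°C. IC50 is the inhibitor level halving the rate.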

Shigella sonnei [15] = assay: Antimicrobial activity against Shigella sonnei UIH-1 expressing beta-lactamase CTX-M-64 by broth microdilution method in presence of 4 ug/ml beta-lactamase inhibitor clavulanic acid; type: functional
Escherichia coli [16] = assay: Antimicrobial activity against Escherichia coli XL-1 Blue transconjugant harboring beta-lactamase CTX-M-64 by broth microdilution method in presence of 4 ug/ml beta-lactamase inhibitor clavulanic acid; type: functional
Escherichia coli [17] = assay: Antimicrobial activity against rifampicin-resistant Escherichia coli X1037 by disk diffusion method; type: functional; how it was run: as §1
Escherichia coli [18] = assay: Antimicrobial activity against Escherichia coli XL-1 Blue harboring plasmid CL1920 by disk diffusion method; type: functional
Escherichia coli [19] = assay: Antimicrobial activity against rifampicin-resistant Escherichia coli X1037 transconjugant by broth microdilution method in presence of beta-lactamase inhibitor clavulanic acid
Shigella sonnei [20] = assay: Antimicrobial activity against Shigella sonnei UIH-1 expressing beta-lactamase CTX-M-64 by broth microdilution method in presence of beta-lactamase inhibitor clavulanic acid
Escherichia coli [21] = assay: Antimicrobial activity against rifampicin-resistant Escherichia coli X1037 by broth microdilution method in presence of beta-lactamase inhibitor clavulanic acid
Escherichia coli [22] = assay: Antimicrobial activity against Escherichia coli XL-1 Blue harboring plasmid CL1920 by broth microdilution method in presence of beta-lactamase inhibitor clavulanic acid
[23] = Shigella sonnei, UIH-1, read-out: MIC
[24] = Escherichia coli, XL-1 Blue, read-out: MIC

SMILES | MIC (Shigella sonnei [1]; [23]) [µg/mL] | MIC (Escherichia coli [2]) [µg/mL] | MIC (Escherichia coli [3]) [µg/mL] | MIC (Escherichia coli [4]) [µg/mL] | MIC (Escherichia coli [5]; [24]) [µg/mL] | other results
CO/N=C(\C(=O)N[C@@H]1C(=O)N2C(C(=O)O)=C(CSc3nc(=O)c(O)nn3C)CS[C@H]12)c1csc(N)n1 [CEFTRIAXONE] | 1020 (≈ 1850 µM) | 2050 (≈ 3690 µM) | ≤ 0.25 | ≤ 0.25 | 2050 (≈ 3690 µM) | 
C[C@@H](O)[C@H]1C(=O)N2C(C(=O)O)=C(S[C@@H]3CN[C@H](C(=O)N(C)C)C3)[C@H](C)[C@H]12 [MEROPENEM] | ≤ 0.5 | ≤ 0.5 | ≤ 0.5 | ≤ 0.5 | ≤ 0.5 | 
C[C@@H](O)[C@H]1C(=O)N2C(C(=O)O)=C(SCCNC=N)C[C@H]12 [IMIPENEM ANHYDROUS] | ≤ 0.5 | ≤ 0.5 | ≤ 0.5 | ≤ 0.5 | ≤ 0.5 | 
Cc1nnc(SCC2=C(C(=O)O)N3C(=O)[C@@H](NC(=O)Cn4cnnn4)[C@H]3SC2)s1 [CEFAZOLIN] |  |  |  |  |  | MIC (Escherichia coli [6]): > 16 µg/mL; MIC (Shigella sonnei [7]): > 16 µg/mL; MIC (Escherichia coli [8]): > 16 µg/mL
N[C@@H](C(=O)N[C@@H]1C(=O)N2C(C(=O)O)=C(Cl)CS[C@H]12)c1ccccc1 [CEFACLOR ANHYDROUS] | > 16 | > 16 | ≤ 2 | ≤ 2 | > 16 | 
CO/N=C(\C(=O)N[C@@H]1C(=O)N2C(C(=O)[O-])=C(C[n+]3ccn4ncccc43)CS[C@H]12)c1nsc(N)n1 [CEFOZOPRAN] | > 16 | > 16 | ≤ 1 | ≤ 1 | > 16 | 
CC(=O)OCC1=C(C(=O)O)N2C(=O)[C@@H](NC(=O)Cc3cccs3)[C@H]2SC1 |  |  |  |  |  | Km (Shigella sonnei [9]): 37.9 µM; kcat (Shigella sonnei [9]): 185 s⁻¹; kcat/Km (Shigella sonnei [10]): 4.9 ×10⁶ /M/s
CC1(C)S[C@@H]2[C@H](NC(=O)[C@H](N)c3ccccc3)C(=O)N2[C@H]1C(=O)O [AMPICILLIN] | > 16 | > 16 | ≤ 2 | ≤ 2 | > 16 | Km (Shigella sonnei [9]): 19.5 µM; kcat (Shigella sonnei [9]): 36.9 s⁻¹; kcat/Km (Shigella sonnei [10]): 1.9 ×10⁶ /M/s
CCN1CCN(C(=O)N[C@@H](C(=O)N[C@@H]2C(=O)N3[C@@H]2SC(C)(C)[C@@H]3C(=O)O)c2ccccc2)C(=O)C1=O [PIPERACILLIN] | > 64 | > 64 | ≤ 8 | ≤ 8 | > 64 | 
C[C@H]1[C@H](NC(=O)/C(=N\OC(C)(C)C(=O)O)c2csc(N)n2)C(=O)N1S(=O)(=O)O [AZTREONAM] | 32 (≈ 73.5 µM) | 64 (≈ 147 µM) |  |  | 1020 (≈ 2350 µM) | 
CC(C)(O/N=C(\C(=O)N[C@@H]1C(=O)N2C(C(=O)[O-])=C(C[n+]3ccccc3)CS[C@H]12)c1csc(N)n1)C(=O)O [CEFTAZIDIME] | 32 (≈ 58.5 µM) | 64 (≈ 117 µM) | ≤ 0.25 | ≤ 0.25 | 2050 (≈ 3750 µM) | MIC (Escherichia coli [11]): ≤ 0.12 µg/mL; MIC (Escherichia coli [12]): ≤ 0.12 µg/mL; MIC (Escherichia coli [13]): ≤ 0.12 µg/mL; Ki [14]: > 10000 µM; MIC (Shigella sonnei [15]): ≤ 0.12 µg/mL; MIC (Escherichia coli [16]): ≤ 0.5 µg/mL
CO/N=C(\C(=O)N[C@@H]1C(=O)N2C(C(=O)[O-])=C(C[N+]3(C)CCCC3)CS[C@H]12)c1csc(N)n1 | > 32 | > 32 |  |  | > 32 | Km (Shigella sonnei [9]): 505 µM; kcat (Shigella sonnei [9]): 67.7 s⁻¹; kcat/Km (Shigella sonnei [10]): 1.3 ×10⁵ /M/s
CO/N=C(\C(=O)N[C@@H]1C(=O)N2C(C(=O)[O-])=C(C[n+]3cccc4c3CCC4)CS[C@H]12)c1csc(N)n1 [CEFPIROME] | > 16 | > 16 | ≤ 1 | ≤ 1 | > 16 | 
CO/N=C(\C(=O)N[C@@H]1C(=O)N2C(C(=O)O)=C(COC(C)=O)CS[C@H]12)c1csc(N)n1 [CEFOTAXIME] | 1020 (≈ 2250 µM) | 2050 (≈ 4500 µM) | ≤ 0.25 | ≤ 0.25 |  | MIC (Escherichia coli [11]): ≤ 0.12 µg/mL; Km (Shigella sonnei [9]): 103 µM; kcat (Shigella sonnei [9]): 197 s⁻¹; MIC (Escherichia coli [12]): ≤ 0.12 µg/mL; kcat/Km (Shigella sonnei [10]): 1.9 ×10⁶ /M/s; MIC (Escherichia coli [13]): ≤ 0.12 µg/mL; MIC (Escherichia coli [5]): >2048 µg/mL; MIC (Shigella sonnei [15]): ≤ 0.12 µg/mL; MIC (Escherichia coli [16]): ≤ 0.12 µg/mL
CO[C@@]1(NC(=O)CSC(F)F)C(=O)N2C(C(=O)O)=C(CSc3nnnn3CCO)CO[C@@H]21 [FLOMOXEF] |  |  |  |  |  | MIC (Escherichia coli [17]): ≤ 1 µg/mL; MIC (Escherichia coli [6]): ≤ 1 µg/mL; MIC (Shigella sonnei [7]): ≤ 1 µg/mL; MIC (Escherichia coli [8]): ≤ 1 µg/mL; MIC (Escherichia coli [18]): ≤ 1 µg/mL
CO[C@@]1(NC(=O)CSCC#N)C(=O)N2C(C(=O)O)=C(CSc3nnnn3C)CS[C@@H]21 [CEFMETAZOLE] |  | 1 (≈ 2.12 µM) | ≤ 0.5 | 1 (≈ 2.12 µM) | 1 (≈ 2.12 µM) | MIC (Shigella sonnei [1]): <=0.5 ug ml-1
COCC1=C(C(=O)O)N2C(=O)[C@@H](NC(=O)/C(=N\OC)c3csc(N)n3)[C@H]2SC1 [CEFPODOXIME] | > 64 | > 64 | ≤ 0.5 | ≤ 0.5 | > 64 | 
CO[C@@]1(NC(=O)C2SC(=C(C(N)=O)C(=O)O)S2)C(=O)N2C(C(=O)O)=C(CSc3nnnn3C)CS[C@@H]21 (stereo partly specified) [CEFOTETAN] | ≤ 0.5 | ≤ 0.5 | ≤ 0.5 | ≤ 0.5 | 8 (≈ 13.9 µM) | 
CN(C)CCn1nnnc1SCC1=C(C(=O)O)N2C(=O)[C@@H](NC(=O)Cc3csc(N)n3)[C@H]2SC1 [CEFOTIAM] |  |  |  |  |  | MIC (Escherichia coli [17]): ≤ 8 µg/mL; MIC (Escherichia coli [6]): > 16 µg/mL; MIC (Shigella sonnei [7]): > 16 µg/mL; MIC (Escherichia coli [8]): > 16 µg/mL; MIC (Escherichia coli [18]): ≤ 8 µg/mL
CO[C@@]1(NC(=O)Cc2cccs2)C(=O)N2C(C(=O)O)=C(COC(N)=O)CS[C@@H]21 [CEFOXITIN] | ≤ 2 | ≤ 2 | ≤ 2 | 4 (≈ 9.36 µM) | 8 (≈ 18.7 µM) | 
O=C(O)[C@H]1/C(=C/CO)O[C@@H]2CC(=O)N21 [CLAVULANIC ACID] |  |  |  |  |  | IC50 [14]: 0.01 µM
CC1(C)S[C@@H]2[C@H](NC(=O)[C@H](N)c3ccc(O)cc3)C(=O)N2[C@H]1C(=O)O [AMOXICILLIN] | 2 (≈ 5.47 µM) | 2 (≈ 5.47 µM) | ≤ 1 | 2 (≈ 5.47 µM) | 8 (≈ 21.9 µM) | MIC (Escherichia coli [19]): 2 µg/mL; MIC (Shigella sonnei [20]): 2 µg/mL; MIC (Escherichia coli [16]): 8 µg/mL; MIC (Escherichia coli [21]): ≤ 1 µg/mL; MIC (Escherichia coli [22]): 2 µg/mL
O=C(Cc1cccs1)N[C@@H]1C(=O)N2C(C(=O)O)=C(/C=C/c3ccc([N+](=O)[O-])cc3[N+](=O)[O-])CS[C@H]12 |  |  |  |  |  | Km (Shigella sonnei [9]): 14.8 µM; kcat (Shigella sonnei [9]): 252 s⁻¹; kcat/Km (Shigella sonnei [10]): 1.7 ×10⁷ /M/s
